Laboratory results as given in ChEMBL document CHEMBL1148141, “New labdene iterpenes from Eupatorium glutinosum” (2002).
≈ marks a conversion by molar mass, not a printed value. Calls of active or inactive are those of the source. The rule behind the calls is not given here.

Columns and labels:
[1] = test system: CCRF S-180; test: Cytotoxicity against mouse S180 cells by MTT assay; assay type: functional, cell-based
[2] = test system: Escherichia coli; test: Antibacterial activity against Escherichia coli IAM 1268 by two fold dilution method; assay type: functional
[3] = test system: Pseudomonas aeruginosa; test: Antibacterial activity against Pseudomonas aeruginosa IAM 1275 by two fold dilution method; assay type: functional
[4] = test system: Bacillus cereus; test: Antibacterial activity against Bacillus cereus IAM 1069 at 10 ug/disk after 18 hrs by agar overlay method; assay type: functional, organism-based
Outline: (§1)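 Agar overlay: bacteria grown in nutrient broth (50-100 µL) mixed into 3 mL melted 0.7% soft nutrient agar at 40 °C, poured over 20 mL 1.5% nutrient agar plates; 10 µL sample deposited on solidified agar; inhibition zone diameter read after 18 h at 37 °C. Methanol as solvent control.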

[5] = test system: Escherichia coli; test: Antibacterial activity against Escherichia coli IAM 1268 at 10 ug/disk after 18 hrs by agar overlay method; assay type: functional, organism-based; outline: as §1
[6] = test system: Staphylococcus aureus; test: Antibacterial activity against Staphylococcus aureus IAM 1011 by two fold dilution method; assay type: functional
[7] = test system: Staphylococcus aureus; test: Antibacterial activity against Staphylococcus aureus IAM 1011 at 10 ug/disk after 18 hrs by agar overlay method; assay type: functional, organism-based; outline: as §1
[8] = test system: Bacillus cereus; test: Antibacterial activity against Bacillus cereus IAM 1069 by two fold dilution method; assay type: functional
[9] = test system: Pseudomonas aeruginosa; test: Antibacterial activity against Pseudomonas aeruginosa IAM 1275 at 10 ug/disk after 18 hrs by agar overlay method; assay type: functional, organism-based; outline: as §1

MIC [2] [µg/mL] | MIC [3] [µg/mL] | MIC [6] [µg/mL] | MIC [8] [µg/mL] | Compound | Activity [1] | Activity [4] | Activity [5] | Activity [7] | Activity [9]
128 (≈ 256 µM) | 256 (≈ 511 µM) |  |  | CC(CCO)CC[C@@H]1C(C(=O)O)=CC[C@@H]2C(C)(C)[C@H](O[C@@H]3O[C@H](CO)[C@@H](O)[C@H](O)[C@H]3O)CC[C@@]12C (some centres not stated) | inactive |  |  |  | 
128 (≈ 378 µM) | 64 (≈ 189 µM) | 256 (≈ 756 µM) | 128 (≈ 378 µM) | CC(CCO)CC[C@@H]1C(C(=O)O)=CC[C@@H]2C(C)(C)[C@H](O)CC[C@@]12C (some centres not stated) | inactive | Active | Active | Active | Active
